# According to ChEMBL document CHEMBL1773037, “Evaluation of superior BACE1 cleavage sequences containing unnatural amino acids” (Bioorg Med Chem, 2011):
# Non-standard residues stand in square brackets, D forms with d. Residues, ends and D or L forms follow the SMILES beside them. 2Thi = N[C@@H](Cc1cccs1)C(=O)O; Nva = CCC[C@H](N)C(=O)O
# Experiments:
# [1] = target: Beta-secretase 1 (Homo sapiens) (UniProt P56817); experiment: Activity of recombinant BACE assessed as substrate cleavage after 1 hr by HPLC analysis
# Beta-secretase 1 (Homo sapiens), sequence (P56817 whole entry, the tested form may be a part): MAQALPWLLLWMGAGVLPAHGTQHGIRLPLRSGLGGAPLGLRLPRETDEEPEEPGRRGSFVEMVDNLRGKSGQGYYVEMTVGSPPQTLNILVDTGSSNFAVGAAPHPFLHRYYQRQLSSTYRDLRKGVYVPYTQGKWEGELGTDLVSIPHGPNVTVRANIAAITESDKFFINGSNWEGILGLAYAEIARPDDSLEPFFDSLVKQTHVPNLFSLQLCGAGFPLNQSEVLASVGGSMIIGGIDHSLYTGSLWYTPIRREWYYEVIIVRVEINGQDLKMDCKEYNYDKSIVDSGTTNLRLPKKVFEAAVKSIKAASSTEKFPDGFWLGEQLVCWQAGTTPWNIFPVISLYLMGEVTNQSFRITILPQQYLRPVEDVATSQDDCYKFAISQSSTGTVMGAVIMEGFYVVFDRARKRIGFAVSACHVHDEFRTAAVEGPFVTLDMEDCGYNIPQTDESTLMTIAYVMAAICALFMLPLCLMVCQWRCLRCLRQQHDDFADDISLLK
# [2] = target: Beta-secretase 1 (Homo sapiens) (UniProt P56817); experiment: Activity of recombinant BACE assessed as retention time of N-terminal fragment by HPLC method
# [3] = target: Beta-secretase 1 (Homo sapiens) (UniProt P56817); experiment: Activity of recombinant BACE assessed as retention time of C-terminal fragment by HPLC method
# [4] = target: Beta-secretase 1 (Homo sapiens) (UniProt P56817); experiment: Activity of recombinant BACE assessed as retention time of substrate by HPLC method
# [5] = target: Beta-secretase 1 (Homo sapiens) (UniProt P56817); experiment: Activity of recombinant BACE assessed as substrate cleavage upto 3 hrs by HPLC analysis
# Outline: (§1)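 Individually synthesized, purified substrates at 300 µM in 40 mM AcONa buffer, pH 4.5, 37 °C. rBACE1 used at 60 nM (P1, P4 substrates), 30 nM (P2, P3 substrates) or 10 nM (P1' substrates and the dodecapeptide). Aliquots taken at 0, 1 and 3 h, quenched with 7 M GuHCl, and the decrease in each substrate peak monitored by HPLC.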
# [6] = target: Beta-secretase 1 (Homo sapiens) (UniProt P56817); experiment: Activity of recombinant BACE assessed as substrate cleavage at 300 uM after 3 hrs by HPLC analysis; outline: as §1
Activity [1],retention time [2],retention time [3],retention time [4],Activity [5],Activity [6],SMILES
20%,0.289 h,0.082 h,0.297 h,,,CC[C@H](C)[C@H](N)C(=O)N[C@@H](CCCCN)C(=O)N[C@H](C(=O)N[C@@H](CCC(=O)O)C(=O)N[C@@H](CCC(=O)O)C(=O)N[C@H](C(=O)N[C@@H](CO)C(=O)N[C@@H](CCC(=O)O)C(=O)N[C@H](C(=O)N[C@@H](CC(N)=O)C(=O)N[C@@H](CC(C)C)C(=O)N[C@@H](CC(=O)O)C(=O)N[C@@H](C)C(=O)N[C@@H](CCC(=O)O)C(=O)N[C@@H](Cc1ccccc1)C(=O)N[C@@H](CCCNC(=N)N)C(=O)N[C@@H](Cc1cnc[nH]1)C(=O)N[C@@H](CC(=O)O)C(=O)N[C@@H](CO)C(=O)NCC(N)=O)C(C)C)[C@@H](C)CC)[C@@H](C)O
,,,0.658 h,90%,,CCC[C@H](NC(=O)[C@H](Cc1cccs1)NC(=O)[C@H](Cc1cccs1)NC(=O)[C@@H](NC(=O)[C@H](CCC(=O)O)NC(=O)[C@H](CO)NC(=O)[C@@H](N)[C@@H](C)CC)[C@@H](C)CC)C(=O)N[C@@H](C)C(=O)N[C@@H](CCC(=O)O)C(=O)N[C@@H](Cc1ccccc1)C(=O)N[C@@H](CCCNC(=N)N)C(=O)N[C@@H](Cc1cnc[nH]1)C(N)=O (H-ISEI[2Thi][2Thi][Nva]AEFRH-NH2)
,0.429 h,0.217 h,0.487 h,10%,50%,CC[C@H](C)[C@H](N)C(=O)N[C@@H](CO)C(=O)N[C@@H](CCC(=O)O)C(=O)N[C@H](C(=O)N[C@@H](CC(N)=O)C(=O)N[C@@H](CC(C)C)C(=O)N[C@@H](CC(=O)O)C(=O)N[C@@H](C)C(=O)N[C@@H](CCC(=O)O)C(=O)N[C@@H](Cc1ccccc1)C(=O)N[C@@H](CCCNC(=N)N)C(=O)N[C@@H](Cc1cnc[nH]1)C(N)=O)C(C)C (H-ISEVNLDAEFRH-NH2)
,0.429 h,0.217 h,0.483 h,,70%,CC[C@H](C)[C@H](N)C(=O)N[C@@H](CO)C(=O)N[C@@H](CCC(=O)O)C(=O)N[C@H](C(=O)N[C@@H](CC(N)=O)C(=O)N[C@@H](Cc1cccs1)C(=O)N[C@@H](CC(=O)O)C(=O)N[C@@H](C)C(=O)N[C@@H](CCC(=O)O)C(=O)N[C@@H](Cc1ccccc1)C(=O)N[C@@H](CCCNC(=N)N)C(=O)N[C@@H](Cc1cnc[nH]1)C(N)=O)C(C)C (H-ISEVN[2Thi]DAEFRH-NH2)
